TRPC4 potent – TRPC4 (mouse) allosteric potentiation | Q9QUQ5 | HEK293 TRPC4beta/mu-opioid, DAMGO EC20, Fluo-4 Ca2+ flux; hits give high values | B-score at 10 µM | 310,000 compounds, 0.42% hits | AID 2227;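 active means B-score of calcium response area above 5 SD of library B-scores, with initial fluorescence ratio within 5 SD of library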
TRPC4 block – inhibitors of mouse TRPC4 channel. Q9QUQ5. HEK293 TRPC4beta/mu-opioid, DAMGO-evoked Fluo4 calcium flux; hits give low values. B-score at 10 µM. 300,000 compounds, 0.39% hits. AID 2247;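 active means B-score over 3 SD under the library average, no early fluorescence shift, positive overall ratio signal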
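Assay system: HEK293 cells with stable TRPC4beta plus mu-opioid receptor expression; Probe or stimulus: DAMGO in two steps, submaximal then maximal; Dosing: single-point compound dosing; Measured by: Fluo4 calcium-dye fluorescence, kinetic read; Read-out basis: B score from integrated Fluo4 fluorescence ratio.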
TRPC6 activator – mouse TRPC6 channel activation; HEK293-TRPC6 membrane potential dye fluorescence; hits give high values; B-score at 10 µM; 310,000 compounds, 0.13% hits;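 active means B-score of the integrated fluorescence ratio above library mean plus 3 SD, and starting fluorescence ratio within library mean plus 5 SD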;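 further: higher score means more depolarization so channel activation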
TRPC6 inhibitor – inhibitors of mouse TRPC6 channel; 310,000 compounds, 1.1% hits; B-score at 10 µM; HEK293-TRPC6, membrane potential dye, ACh-evoked depolarization; hits give low values; Q61143;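 active means B-score under library mean minus 3 SD, initial fluorescence not abnormally high, positive integrated signal ratio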;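 further: B-score derived from integrated fluorescence ratio over the kinetic read; more negative B-score means stronger inhibition of depolarization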
TRPC4 act – activators of mouse TRPC4 channel; B-score at 10 µM; AID 2237; 310,000 compounds, 0.49% hits; HEK293 TRPC4beta/mu-opioid, Fluo4 calcium fluorescence; hits give high values;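 active means B-score above 5 SD of library B-scores, and initial fluorescence ratio not above library mean plus 5 SD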;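 further: positive B-score marks a calcium rise read as TRPC4 activation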
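Assay system: HEK293 stable line with TRPC4beta plus mu-opioid receptor; schedule: 45 min room-temperature Fluo4 loading, 110 s read; technique: kinetic Fluo4 calcium fluorescence; evaluation: integrated baseline-normalised fluorescence ratio, converted to per-well B score; controls: buffer (low) and maximal DAMGO (high)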
Numbers stand for hits; - = inactive. This is a sample that favours compounds with a hit; in the whole collection about 2.3% have one here.

SMILES	TRPC4 potent	TRPC4 block	TRPC6 activator	TRPC6 inhibitor	TRPC4 act
COc1ccc(CN2CCN(CC(O)Cn3c4ccccc4c4ccccc43)CC2)cc1 (stereo not given)	-	-	-	-	79
CCOC(=O)c1c(NC(=O)c2ccccc2C)sc2c1CC(C)(C)OC2	11	-	-	-	-
CN(C)C(CNC(=O)NC1CCCCC1)c1cccnc1 (stereo not given)	-	-	-	-	105
CCN(Cc1ccncc1)C(=S)Nc1ccccc1	-	-	-	-	-
Cc1ccc(NC(=O)c2cc(NC(=O)c3ccco3)ccc2N2CCOCC2)cc1	-	-	-	-	-
O=C(NC1CC1)[C@@H]1CSC2c3ccccc3C(=O)N21 (stereo not given in full)	-	-	-	-	-
CSc1nnc(-c2ccc(S(=O)(=O)N3CCCCC3)cc2)o1	-	-	-	-	-
O=C(NC(c1ccccc1)c1cc(Cl)c2cccnc2c1O)c1cccnc1 (stereo not given)	-	-	-	-5.85	-
COc1ccc(S(=O)(=O)Nc2cccc(-c3ccc4nncn4n3)c2)c(OC)c1	-	-	-	-	-
COc1ccc(C(CNC(=O)c2cc(C)on2)N(C)C)cc1 (stereo not given)	-	-	-	-	84
COc1ccccc1N1CCN(CC(C)N(C(=O)C2CCCCC2)c2ccccn2)CC1 (stereo not given)	-	-6	-	-	-
O=C1CC2(CCCCC2)Oc2ccc(Cl)cc21	-	-	-	-	-
CCOC(=O)C1(CCOc2ccccc2)CCN(Cc2cnc(SC)nc2)CC1	-	-	-	-	-
CCOC(=O)C1CCN(Cc2nc3ccc([N+](=O)[O-])cc3c(=O)n2-c2ccc(OC)cc2OC)CC1	-	-	-	-	59
Cc1ccc(Sc2ccc(CO)cc2[N+](=O)[O-])cc1	-	-7	-	-	-
CN1CCN(c2ncnc3scc(-c4ccccc4Cl)c23)CC1	-	-	-	-	-
COc1ccc(OCC(=O)N2CCCC(CO)(CCOc3ccccc3)C2)cc1 (stereo not given)	-	-	-	-	-
CC(=O)C1=C(c2ccccc2)NC(=S)NC1c1cc(Cl)c(OC(C)C)c(Cl)c1 (stereo not given)	12	-	-	-	-
NC(=O)c1ccc(NC(=O)CCN2C(=O)c3ccccc3C2=O)cc1	-	-	-	-	-
Oc1ccc(/C=N/NC(=S)Nc2cccnc2)c(O)c1O	-	-	-	-	-
CC(C)c1ccccc1OCCCCN1CCCCC1	-	-	-	-	-
COC(=O)N/N=C/c1cn(Cc2ccc(F)cc2)c2ccccc12	-	-	-	-	-
O=S(=O)(Nc1ccc(F)cc1)c1ccc(NS(=O)(=O)c2cccs2)cc1	11	-	-	-	-
COC(=O)c1ccccc1NC(=O)CSc1nncn1-c1cccnc1	-	-	-	-	-
Cc1ccc(N=C/C(C(=O)C(F)(F)F)=C(\O)c2ccco2)cc1Cl	-	-	-	-	-
SMILES	TRPC4 potent	TRPC4 block	TRPC6 activator	TRPC6 inhibitor	TRPC4 act
CSc1ccc(Cc2ccc(Cl)cc2Cl)nn1	-	-	-	-	-
CCN(CC)CCN(C(=O)c1ccccc1OC)c1nc2ccc(F)cc2s1	-	-6	-	-	-
CC(C)c1ccc(NC(=O)CNCC(c2ccccc2)N(C)C)cc1 (stereo not given)	-	-	-	-	-
NC(=O)CC(NC(=O)Cc1ccc(Br)cc1)c1ccc(NC2CCN(Cc3ccccc3)CC2)c([N+](=O)[O-])c1 (stereo not given)	-	-	-	-	-
CC(=O)N1CCc2cc(Br)cc(S(=O)(=O)NCCCN(C)Cc3ccccc3)c21	-	-	-	-	119
Cc1cccc(OCCCc2c(C)n[nH]c2C)c1	-	-6	-	-	-
CN(CC(=O)Nc1ccc(F)cc1)C(=O)CCc1ccccc1	-	-	-	-	-
Cc1cccc(NC(=O)CNC(=O)CN2C(=O)NC3(CCCCC3C)C2=O)c1C (stereo not given)	17	-	-	-	-
CCCCn1c(N)c(N(CCOC)C(=O)COC(=O)COc2cccc(C(C)=O)c2)c(=O)[nH]c1=O	-	-	-	-	-
Cc1cc(NCc2ccccc2)nc(N2CCOCC2)n1	-	-6	-	-	-
CCNS(=O)(=O)c1ccc(NC(=O)Nc2ccc3c(c2)OCO3)cc1	-	-	-	-	61
Cc1ccc(NC(=O)C2c3ccccc3Oc3ccccc32)c(C)c1	-	-	-	-	-
O=C(Nc1ccc(Oc2ccccc2)nc1)C1CCN(Cc2ccccc2)CC1	-	-6	-	-	-
Cc1oc(-c2ccoc2)nc1CN(Cc1ccccc1)CC1CC1	-	-9	-	-	-
COc1cc(/C=N/NC(=O)c2cc(-c3ccc4c(c3)OCO4)n[nH]2)ccc1O	-	-	-	-	-
O=C(O)/C=C/c1cn(-c2ccccc2)nc1-c1ccc2c(c1)OCCO2	-	-	-	-	-
CCOC(=O)c1cc2c(=O)n3ccccc3nc2n(Cc2ccco2)c1=NC(=O)c1cccnc1	11	-	-	-	-
CCOC(=O)C1(CC2CC2)CCN(Cc2cn[nH]c2-c2ccccc2)CC1	-	-8	-	-	48
CN1CC(=O)N(CC(=O)NCc2ccc3c(c2)OCO3)C1=O	-	-	-	-	-
O=C(CN1CCN(c2ccccn2)CC1)N1c2ccccc2Sc2ccc(C(F)(F)F)cc21	-	-	-	-	-
CCCn1c(N2CCN(S(=O)(=O)Cc3ccccc3)CC2)nc2ccccc21	22	-	-	-	-
COc1ccc(Cl)c2sc(N(CCN(C)C)C(=O)CCS(=O)(=O)c3ccc(C)cc3)nc12	23	-	-	-	-
Clc1ccccc1CSc1nc2ccncc2[nH]1	-	-6	-	-	-
CCCn1c(=O)c2ccccc2n2c(SCCOc3ccc(OC)cc3)nnc12	-	-	-	-	-
O=C(NCc1ccccc1Cl)c1ccc(CSc2nc3ccncc3[nH]2)cc1	-	-	-	-	-
Cc1cccc2cc(CN(Cc3nnnn3C3CCCC3)C3CCCCC3)c(=O)[nH]c12	-	-	-	-	-
Clc1ccc(OCCn2ccnc2)c(Br)c1	21	-	-	-	-
COCCNC(=O)c1cc2nc(-c3ccc(F)cc3)cc(C(F)(F)F)n2n1	-	-	-	-	-
CCCC(=O)NC(c1ccc(N(C)C)cc1)c1ccc2cccnc2c1O (stereo not given)	-	-	-	-	-
CCOC(=O)C1(CC2CC2)CCN(Cc2cnc(-c3ccccc3C)nc2)CC1	-	-	-	-	118
